Measurements as given in ChEMBL document CHEMBL5385966, “Synthesis and biological evaluation of new naphthalimide-thiourea derivatives as potent antimicrobial agents active against multidrug-resistant Staphylococcus aureus and Mycobacterium tuberculosis” (RSC Med Chem, 2024).
Values after ≈ are worked out from the molar mass of the structure shown. Active and inactive are the calls of the source. No cut-off for these calls is given here.

How the values were obtained:
Staphylococcus aureus [1] = assay: Antibacterial activity against Staphylococcus aureus ATCC 29213 assessed as bacterial growth inhibition incubated for 16 to 18 hrs by CLSI based antibiotic susceptibility testing method; format: functional; conditions: time 16-18 hrs
Outline: (§1)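 Broth microdilution in cation-adjusted Mueller-Hinton broth. Compounds were tested at […], with levofloxacin as reference and medium-only controls. Plates were incubated at 37 °C for 16-18 h. MIC was the lowest concentration with no visible growth; three independent determinations, each in duplicate.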

[2] = system: Mycobacterium tuberculosis; assay: Antimycobacterial activity against Mycobacterium tuberculosis H37Rv ATCC 27294 assessed as bacterial growth inhibition incubated for 7 days by resazurin dye based broth microdilution method; format: functional; conditions: H37Rv ATCC 27294, 168 h, time 7 day
Outline: (§2)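 Broth microdilution in Middlebrook 7H9 with 10% ADC-Tween-80 (0.2% glycerol, 0.05% Tween-80), inoculum ~10⁶ cfu/mL. Compounds came from 10 mg/mL DMSO stocks and were tested as two-fold serial dilutions at 37 °C, 7 days for M. tuberculosis H37Rv and 72 h for NTM. Growth was read visually with PrestoBlue resazurin dye; MIC was the lowest concentration preventing growth. Triplicate determinations, each in duplicate.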

Escherichia coli = assay: Antibacterial activity against Escherichia coli ATCC 25922 assessed as bacterial growth inhibition incubated for 16 to 18 hrs by CLSI based antibiotic susceptibility testing method; format: functional, organism-based; conditions: time 16-18 hrs; outline: as §1
Klebsiella pneumoniae = assay: Antibacterial activity against Klebsiella pneumoniae BAA 1705 assessed as bacterial growth inhibition incubated for 16 to 18 hrs by CLSI based antibiotic susceptibility testing method; format: functional, organism-based; conditions: time 16-18 hrs; outline: as §1
Acinetobacter baumannii = assay: Antibacterial activity against Acinetobacter baumannii BAA 1605 assessed as bacterial growth inhibition incubated for 16 to 18 hrs by CLSI based antibiotic susceptibility testing method; format: functional, organism-based; conditions: time 16-18 hrs; outline: as §1
Pseudomonas aeruginosa = assay: Antibacterial activity against Pseudomonas aeruginosa ATCC 27853 assessed as bacterial growth inhibition incubated for 16 to 18 hrs by CLSI based antibiotic susceptibility testing method; format: functional, organism-based; conditions: time 16-18 hrs; outline: as §1
[3] = system: Mycobacteroides abscessus; assay: Antimycobacterial activity against Mycobacterium abscessus ATCC 19977 assessed as bacterial growth inhibition incubated for 72 hrs by resazurin dye based broth microdilution method; format: functional, organism-based; outline: as §2
[4] = system: Mycolicibacterium fortuitum; assay: Antimycobacterial activity against Mycobacterium fortuitum ATCC 6841 assessed as bacterial growth inhibition incubated for 72 hrs by resazurin dye based broth microdilution method; format: functional, organism-based; outline: as §2
Mycobacteroides chelonae = assay: Antimycobacterial activity against Mycobacteroides chelonae ATCC 35752 assessed as bacterial growth inhibition incubated for 72 hrs by resazurin dye based broth microdilution method; format: functional, organism-based; outline: as §2
[5] = Cytotoxicity against African green monkey Vero cells by MTT assay; format: toxicity, cell-based; conditions: chlorocebus sabaeus
Outline: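 Vero cells were seeded at ~10³ per well at 37 °C, 5% CO2. After 24 h, compounds were added at 5-100 mg/L for 72 h. […] was added for 4 h, formazan was dissolved in DMSO and read at 540 nm. CC50 was taken as the lowest concentration reducing viability by 50%; doxorubicin was the positive control; triplicate.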

[6] = Selectivity index, ratio of CC50 for African green monkey Vero cells to MIC for Staphylococcus aureus ATCC 29213; format: toxicity, cell-based; conditions: read-out: Selectivity Index
Staphylococcus aureus [7] = assay: Antibacterial activity against methicillin-sensitive Staphylococcus aureus ATCC 29213 clinical isolate assessed as bacterial growth inhibition incubated for 16 to 18 hrs by CLSI based antibiotic susceptibility testing method; format: functional; conditions: time 16-18 hrs; outline: as §1
Staphylococcus aureus [8] = assay: Antibacterial activity against methicillin/ceftriaxone/meropenem/gentamycin/linezolid-resistant Staphylococcus aureus NRS10100 clinical isolate assessed as bacterial growth inhibition incubated for 16 to 18 hrs by CLSI based antibiotic susceptibility testing method; format: functional; conditions: time 16-18 hrs; outline: as §1
Staphylococcus aureus [9] = assay: Antibacterial activity against methicillin/ceftriaxone/meropenem/gentamycin/linezolid-resistant Staphylococcus aureus NRS10119 clinical isolate assessed as bacterial growth inhibition incubated for 16 to 18 hrs by CLSI based antibiotic susceptibility testing method; format: functional; conditions: time 16-18 hrs; outline: as §1
Staphylococcus aureus [10] = assay: Antibacterial activity against methicillin/ceftriaxone/meropenem-resistant Staphylococcus aureus NRS10129 clinical isolate assessed as bacterial growth inhibition incubated for 16 to 18 hrs by CLSI based antibiotic susceptibility testing method; format: functional; conditions: time 16-18 hrs; outline: as §1
Staphylococcus aureus [11] = assay: Antibacterial activity against methicillin/ceftriaxone/meropenem-resistant Staphylococcus aureus NRS10186 clinical isolate assessed as bacterial growth inhibition incubated for 16 to 18 hrs by CLSI based antibiotic susceptibility testing method; format: functional; conditions: time 16-18 hrs; outline: as §1
Staphylococcus aureus [12] = assay: Antibacterial activity against methicillin/ceftriaxone/meropenem-resistant Staphylococcus aureus NRS10191 clinical isolate assessed as bacterial growth inhibition incubated for 16 to 18 hrs by CLSI based antibiotic susceptibility testing method; format: functional; conditions: time 16-18 hrs; outline: as §1
Staphylococcus aureus [13] = assay: Antibacterial activity against methicillin/ceftriaxone/meropenem-resistant Staphylococcus aureus NRS10192 clinical isolate assessed as bacterial growth inhibition incubated for 16 to 18 hrs by CLSI based antibiotic susceptibility testing method; format: functional; conditions: time 16-18 hrs; outline: as §1
Staphylococcus aureus [14] = assay: Antibacterial activity against methicillin/ceftriaxone/meropenem-resistant Staphylococcus aureus NRS10193 clinical isolate assessed as bacterial growth inhibition incubated for 16 to 18 hrs by CLSI based antibiotic susceptibility testing method; format: functional; conditions: time 16-18 hrs; outline: as §1
Staphylococcus aureus [15] = assay: Antibacterial activity against methicillin/ceftriaxone-resistant Staphylococcus aureus NRS10194 clinical isolate assessed as bacterial growth inhibition incubated for 16 to 18 hrs by CLSI based antibiotic susceptibility testing method; format: functional; conditions: time 16-18 hrs; outline: as §1
Staphylococcus aureus [16] = assay: Antibacterial activity against methicillin/ceftriaxone/meropenem-resistant Staphylococcus aureus NRS10198 clinical isolate assessed as bacterial growth inhibition incubated for 16 to 18 hrs by CLSI based antibiotic susceptibility testing method; format: functional; conditions: time 16-18 hrs; outline: as §1
Staphylococcus aureus [17] = assay: Antibacterial activity against methicillin/ceftriaxone/meropenem/gentamycin/vancomycin/teicoplanin-resistant Staphylococcus aureus VRS1 clinical isolate assessed as bacterial growth inhibition incubated for 16 to 18 hrs by CLSI based antibiotic susceptibility testing method; format: functional; conditions: time 16-18 hrs; outline: as §1
Staphylococcus aureus [18] = assay: Antibacterial activity against methicillin/ceftriaxone/meropenem/vancomycin/teicoplanin-resistant Staphylococcus aureus VRS4 clinical isolate assessed as bacterial growth inhibition incubated for 16 to 18 hrs by CLSI based antibiotic susceptibility testing method; format: functional; conditions: time 16-18 hrs; outline: as §1
Staphylococcus aureus [19] = assay: Antibacterial activity against methicillin/ceftriaxone/meropenem/vancomycin/teicoplanin-resistant Staphylococcus aureus VRS12 clinical isolate assessed as bacterial growth inhibition incubated for 16 to 18 hrs by CLSI based antibiotic susceptibility testing method; format: functional; conditions: time 16-18 hrs; outline: as §1

SMILES | MIC (Staphylococcus aureus [1]) | MIC [2] | growth inhibition (GI) (Escherichia coli) | growth inhibition (GI) (Klebsiella pneumoniae) | growth inhibition (GI) (Acinetobacter baumannii) | growth inhibition (GI) (Pseudomonas aeruginosa) | growth inhibition (GI) [3] | growth inhibition (GI) [4] | growth inhibition (GI) (Mycobacteroides chelonae) | CC50 [5] | selectivity ratio [6] | MIC (Staphylococcus aureus [7]) | MIC (Staphylococcus aureus [8]) | MIC (Staphylococcus aureus [9]) | MIC (Staphylococcus aureus [10]) | MIC (Staphylococcus aureus [11]) | MIC (Staphylococcus aureus [12]) | MIC (Staphylococcus aureus [13]) | MIC (Staphylococcus aureus [14]) | MIC (Staphylococcus aureus [15]) | further results
O=C(CN1C(=O)c2cccc3cccc(c23)C1=O)NC1CCN(C(=S)NC2CCCCCC2)CC1 | 0.5 mg/L (≈ 1.01 µM) | > 64 mg/L | inactive | inactive | inactive | inactive | inactive | inactive | inactive | > 100 mg/L | > 200 | 1 mg/L (≈ 2.03 µM) | 0.5 mg/L (≈ 1.01 µM) | 0.5 mg/L (≈ 1.01 µM) | 1 mg/L (≈ 2.03 µM) | 0.5 mg/L (≈ 1.01 µM) | 0.5 mg/L (≈ 1.01 µM) | 1 mg/L (≈ 2.03 µM) | 0.5 mg/L (≈ 1.01 µM) | 1 mg/L (≈ 2.03 µM) | MIC (Staphylococcus aureus [16]): 1 mg/L (≈ 2.03 µM); MIC (Staphylococcus aureus [17]): 1 mg/L (≈ 2.03 µM); MIC (Staphylococcus aureus [18]): 1 mg/L (≈ 2.03 µM); MIC (Staphylococcus aureus [19]): 1 mg/L (≈ 2.03 µM)
O=C(CN1C(=O)c2cccc3cccc(c23)C1=O)N1CCN(C(=S)NC2CCCCC2)CC1 | 0.25 mg/L (≈ 0.538 µM) | > 64 mg/L | inactive | inactive | inactive | inactive | inactive | inactive | inactive | > 100 mg/L | > 400 | 0.125 mg/L (≈ 0.269 µM) | 0.5 mg/L (≈ 1.08 µM) | 0.25 mg/L (≈ 0.538 µM) | 0.25 mg/L (≈ 0.538 µM) | 0.125 mg/L (≈ 0.269 µM) | 0.25 mg/L (≈ 0.538 µM) | 0.125 mg/L (≈ 0.269 µM) | 0.25 mg/L (≈ 0.538 µM) | 0.125 mg/L (≈ 0.269 µM) | MIC (Staphylococcus aureus [16]): 0.25 mg/L (≈ 0.538 µM); MIC (Staphylococcus aureus [17]): 0.25 mg/L (≈ 0.538 µM); MIC (Staphylococcus aureus [18]): 0.25 mg/L (≈ 0.538 µM); MIC (Staphylococcus aureus [19]): 0.25 mg/L (≈ 0.538 µM)
O=C(CN1C(=O)c2cccc3cccc(c23)C1=O)N1CCC(NC(=S)NC2CCCCCC2)CC1 | 0.25 mg/L (≈ 0.507 µM) | > 64 mg/L | inactive | inactive | inactive | inactive | inactive | inactive | inactive | > 100 mg/L | > 400 | 0.25 mg/L (≈ 0.507 µM) | 0.25 mg/L (≈ 0.507 µM) | 0.25 mg/L (≈ 0.507 µM) | 0.25 mg/L (≈ 0.507 µM) | 0.25 mg/L (≈ 0.507 µM) | 0.25 mg/L (≈ 0.507 µM) | 0.25 mg/L (≈ 0.507 µM) | 0.25 mg/L (≈ 0.507 µM) | 0.25 mg/L (≈ 0.507 µM) | MIC (Staphylococcus aureus [16]): 0.25 mg/L (≈ 0.507 µM); MIC (Staphylococcus aureus [17]): 0.25 mg/L (≈ 0.507 µM); MIC (Staphylococcus aureus [18]): 0.25 mg/L (≈ 0.507 µM); MIC (Staphylococcus aureus [19]): 0.25 mg/L (≈ 0.507 µM)
O=C1c2cccc3cccc(c23)C(=O)N1CCN1CCN(C(=S)Nc2ccccc2)CC1 | 2 mg/L (≈ 4.5 µM) | > 64 mg/L | inactive | inactive | inactive | inactive | inactive | inactive | inactive | > 100 mg/L | > 50 | 4 mg/L (≈ 9 µM) | 4 mg/L (≈ 9 µM) | 4 mg/L (≈ 9 µM) | 4 mg/L (≈ 9 µM) | 4 mg/L (≈ 9 µM) | 2 mg/L (≈ 4.5 µM) | 2 mg/L (≈ 4.5 µM) | 2 mg/L (≈ 4.5 µM) | 4 mg/L (≈ 9 µM) | MIC (Staphylococcus aureus [16]): 2 mg/L (≈ 4.5 µM); MIC (Staphylococcus aureus [17]): 4 mg/L (≈ 9 µM); MIC (Staphylococcus aureus [18]): 2 mg/L (≈ 4.5 µM); MIC (Staphylococcus aureus [19]): 4 mg/L (≈ 9 µM)
O=C(CN1C(=O)c2cccc3cccc(c23)C1=O)NC1CCN(C(=S)Nc2ccccc2)CC1 | 4 mg/L (≈ 8.46 µM) | > 64 mg/L | inactive | inactive | inactive | inactive | inactive | inactive | inactive | > 200 mg/L | > 50 | 4 mg/L (≈ 8.46 µM) | 4 mg/L (≈ 8.46 µM) | 2 mg/L (≈ 4.23 µM) | 4 mg/L (≈ 8.46 µM) | 2 mg/L (≈ 4.23 µM) | 2 mg/L (≈ 4.23 µM) | 1 mg/L (≈ 2.12 µM) | 2 mg/L (≈ 4.23 µM) | 4 mg/L (≈ 8.46 µM) | MIC (Staphylococcus aureus [16]): 2 mg/L (≈ 4.23 µM); MIC (Staphylococcus aureus [17]): 2 mg/L (≈ 4.23 µM); MIC (Staphylococcus aureus [18]): 2 mg/L (≈ 4.23 µM); MIC (Staphylococcus aureus [19]): 4 mg/L (≈ 8.46 µM)
